Data published in ChEMBL document CHEMBL3085708, “Identification and profiling of 3,5-dimethyl-isoxazole-4-carboxylic acid [2-methyl-4-((2S,3'S)-2-methyl-[1,3']bipyrrolidinyl-1'-yl)phenyl] amide as histamine H(3) receptor antagonist for the treatment of depression” (Bioorg Med Chem Lett, 2013).

How the values were obtained:
[1] = Mutagenic activity in micronucleus (unknown origin) at 5 to 950 ug/mL in absence of human liver microsomes; assay type: toxicity
How it was run: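 In vitro micronucleus test; concentrations 5 to 950 µg/mL, run with and without metabolic activation by human liver microsomes.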

[2] = Toxicity in guinea pig heart assessed as decrease in ventricular contraction at 30 uM relative to control; assay type: tissue-based, Cavia porcellus, Cardiac ventricle
[3] = test system: Mus musculus; experiment: Toxicity in mouse assessed as effect on neurological activity at 10 to 30 mg/kg, po by Irwin test; assay type: organism-based; design: dose 10-30 mg/kg, route oral; conditions: in vivo
How it was run: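 Irwin exploratory general behaviour study in male mice; single oral doses of 0, 10 and 30 mg/kg; behavioural, neurologic and autonomic effects observed.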

[4] = Oral bioavailability in Sprague-Dawley rat at 10 mg/kg; assay type: ADME, organism-based; conditions: in vivo
How it was run: (§1)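 Male Sprague-Dawley rats dosed 2 mg/kg iv in saline (0.5 mg/mL) and 10 mg/kg po in 0.5% MC/0.2% Tween80 (1.0 mg/mL); plasma and brain concentrations followed.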

[5] = Elimination half life in Sprague-Dawley rat brain at 10 mg/kg, po; assay type: ADME, organism-based; design: dose 10 mg/kg, route oral; conditions: read-out: beta t1/2 (converted)
How it was run: (§2)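 Single-dose PK; male OF1 mice and male Sprague-Dawley rats, 2 mg/kg iv and 10 mg/kg po. Mouse vehicles: iv 50% 1-methyl-2-pyrrolidinone in saline (1.0 mg/mL); po 5% DMSO/0.5% MC/0.2% Tween80 (1.0 mg/mL). Rat vehicles: iv saline (0.5 mg/mL); po 0.5% MC/0.2% Tween80 (1.0 mg/mL). Plasma and brain exposure read as AUC0-∞ and t1/2.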

[6] = Elimination half life in Sprague-Dawley rat plasma at 10 mg/kg, po; assay type: ADME, organism-based; design: dose 10 mg/kg, route oral; conditions: read-out: beta t1/2 (converted); how it was run: as §2
[7] = Tmax in Sprague-Dawley rat brain at 10 mg/kg, po; assay type: ADME, organism-based; design: dose 10 mg/kg, route oral; how it was run: as §1
[8] = Cmax in Sprague-Dawley rat plasma at 10 mg/kg, po; assay type: ADME, organism-based; design: dose 10 mg/kg, route oral
How it was run: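 Oral PK at 10 mg/kg po in male OF1 mice (vehicle 5% DMSO/0.5% MC/0.2% Tween80, 1.0 mg/mL) and male Sprague-Dawley rats (vehicle 0.5% MC/0.2% Tween80, 1.0 mg/mL). Cmax and tmax taken from plasma and brain concentration–time profiles.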

[9] = AUC (0 to infinity) in Sprague-Dawley rat plasma at 10 mg/kg, po; assay type: ADME, organism-based; design: time infinity, dose 10 mg/kg, route oral; how it was run: as §2
[10] = test system: Rattus norvegicus; experiment: Plasma clearance in Sprague-Dawley rat at 2 mg/kg, iv; assay type: ADME, organism-based; design: dose 2 mg/kg, route intravenous; conditions: in vivo; how it was run: as §1
[11] = AUC (0 to infinity) in Sprague-Dawley rat plasma at 2 mg/kg, iv; assay type: ADME, organism-based; design: time infinity, dose 2 mg/kg, route intravenous; how it was run: as §2
[12] = Tmax in OF1 mouse plasma at 10 mg/kg, po; assay type: ADME, organism-based; design: dose 10 mg/kg, route oral
How it was run: (§3)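 Male OF1 mice given 2 mg/kg iv (50% 1-methyl-2-pyrrolidinone in saline, 1.0 mg/mL) and 10 mg/kg po (5% DMSO/0.5% MC/0.2% Tween80, 1.0 mg/mL); plasma and brain exposure measured; B/P ratio from iv AUC.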

[13] = Elimination half life in OF1 mouse plasma at 10 mg/kg, po; assay type: ADME, organism-based; design: dose 10 mg/kg, route oral; conditions: read-out: beta t1/2 (converted); how it was run: as §2
[14] = AUC (0 to infinity) in OF1 mouse brain at 10 mg/kg, po; assay type: ADME, organism-based; design: time infinity, dose 10 mg/kg, route oral; how it was run: as §2
[15] = AUC (0 to infinity) in OF1 mouse plasma at 10 mg/kg, po; assay type: ADME, organism-based; design: time infinity, dose 10 mg/kg, route oral; how it was run: as §2
[16] = Volume of distribution in OF1 mouse at 2 mg/kg, iv; assay type: ADME, organism-based; design: dose 2 mg/kg, route intravenous; conditions: in vivo; how it was run: as §3
[17] = test system: Mus musculus; experiment: Plasma clearance in OF1 mouse at 2 mg/kg, iv; assay type: ADME, organism-based; design: dose 2 mg/kg, route intravenous; conditions: in vivo; how it was run: as §3
[18] = AUC (0 to infinity) in OF1 mouse brain at 2 mg/kg, iv; assay type: ADME, organism-based; design: time infinity, dose 2 mg/kg, route intravenous; how it was run: as §2
[19] = test system: Hepatocyte; experiment: Intrinsic clearance in human hepatocytes measured per 10^6 cells; assay type: ADME, cell-based
How it was run: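 Intrinsic clearance in human hepatocytes, expressed as mL h−1 per 10^6 hepatocytes, n = 4.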

[20] = Drug metabolism in rat plasma at 100 ng/ml after 4 hrs; assay type: ADME, cell-free; conditions: read-out: Drug metabolism
How it was run: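 Compound spiked into blank plasma of human, mouse, rat, rabbit, macaque and dog at 100 ng/ml, then incubated in a 37 °C water bath for up to 4 h; percent metabolized reported.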

[21] = Drug metabolism in macaque liver microsomes; assay type: ADME, Microsome; conditions: macaca, read-out: Drug metabolism
[22] = Drug metabolism in mouse liver microsomes; assay type: ADME, Microsome; conditions: read-out: Drug metabolism
[23] = species: Homo sapiens; experiment: Inhibition of sigma-2 receptor (unknown origin) at 10 uM relative to control
[24] = molecular target: Sigma non-opioid intracellular receptor 1 (Homo sapiens) (UniProt Q99720); experiment: Inhibition of sigma-1 receptor (unknown origin) at 10 uM relative to control
[25] = molecular target: Voltage-gated inwardly rectifying potassium channel KCNH2 (Homo sapiens, UniProt Q12809); experiment: Inhibition of human ERG current transfected in CHO cells by patch clamp assay; assay type: cell-based
How it was run: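 Whole-cell patch clamp on CHO cells, hERG current; IC50 from n = 4.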

[26] = Dissociation constant, pKa of the compound; assay type: physicochemical

Chain of Voltage-gated inwardly rectifying potassium channel KCNH2 (Q12809 whole entry): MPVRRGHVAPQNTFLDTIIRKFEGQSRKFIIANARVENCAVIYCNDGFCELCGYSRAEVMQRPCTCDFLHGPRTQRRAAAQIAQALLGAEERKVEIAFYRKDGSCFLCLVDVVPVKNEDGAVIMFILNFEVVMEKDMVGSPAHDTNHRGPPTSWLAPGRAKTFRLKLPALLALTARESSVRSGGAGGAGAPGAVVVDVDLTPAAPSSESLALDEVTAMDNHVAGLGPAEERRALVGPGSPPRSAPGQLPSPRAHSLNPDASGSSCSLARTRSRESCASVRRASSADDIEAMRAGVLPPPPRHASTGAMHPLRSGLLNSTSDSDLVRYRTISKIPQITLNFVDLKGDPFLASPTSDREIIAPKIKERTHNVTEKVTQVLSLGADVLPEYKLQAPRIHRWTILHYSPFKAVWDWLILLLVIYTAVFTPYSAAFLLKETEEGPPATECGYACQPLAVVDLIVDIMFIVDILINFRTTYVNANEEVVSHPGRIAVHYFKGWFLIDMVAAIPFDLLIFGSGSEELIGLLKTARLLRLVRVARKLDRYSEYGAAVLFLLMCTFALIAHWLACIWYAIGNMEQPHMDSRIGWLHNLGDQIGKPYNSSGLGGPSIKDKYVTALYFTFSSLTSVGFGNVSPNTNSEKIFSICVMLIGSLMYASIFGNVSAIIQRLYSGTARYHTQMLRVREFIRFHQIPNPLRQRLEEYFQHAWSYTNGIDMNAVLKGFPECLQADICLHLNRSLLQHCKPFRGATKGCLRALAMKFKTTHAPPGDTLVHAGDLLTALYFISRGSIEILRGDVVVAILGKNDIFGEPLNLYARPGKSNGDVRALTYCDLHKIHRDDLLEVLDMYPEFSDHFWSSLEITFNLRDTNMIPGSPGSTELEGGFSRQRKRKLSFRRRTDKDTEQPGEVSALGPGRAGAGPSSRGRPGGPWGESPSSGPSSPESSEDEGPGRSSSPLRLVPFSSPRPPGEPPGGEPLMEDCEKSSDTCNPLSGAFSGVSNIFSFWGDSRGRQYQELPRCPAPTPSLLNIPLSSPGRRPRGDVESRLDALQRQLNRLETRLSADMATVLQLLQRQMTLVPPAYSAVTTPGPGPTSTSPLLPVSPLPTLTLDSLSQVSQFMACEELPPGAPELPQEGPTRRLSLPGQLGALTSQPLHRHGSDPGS
Chain of Sigma non-opioid intracellular receptor 1 (Homo sapiens) (Q99720 whole entry): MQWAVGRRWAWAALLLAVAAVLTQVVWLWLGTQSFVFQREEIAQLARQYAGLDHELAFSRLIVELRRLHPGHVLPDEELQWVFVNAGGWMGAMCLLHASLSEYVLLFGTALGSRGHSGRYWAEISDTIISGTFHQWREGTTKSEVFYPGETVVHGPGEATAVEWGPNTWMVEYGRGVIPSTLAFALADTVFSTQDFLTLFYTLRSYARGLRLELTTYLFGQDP

## Cc1cc(N2CC[C@H](N3CCC[C@@H]3C)C2)ccc1NC(=O)c1c(C)noc1C
[1]
  Activity: Non-toxic
[2]
  inhibition at 30 µM: 33%
[3]
  Activity: Non-toxic
[4]
  bioavailability: 56%
[5]
  half-life: 9.4 h
[6]
  half-life: 7.8 h
[7]
  Tmax: 1 h
[8]
  Cmax: 749 ng/mL
[9]
  AUC(0-inf): 3150 ng·h/mL
[10]
  clearance: 30 mL/min/kg
[11]
  AUC(0-inf): 1100 ng·h/mL
[12]
  Tmax: 0.17 h
[13]
  half-life: 1.8 h
[14]
  AUC(0-inf): 3100 ng·h/mL
[15]
  AUC(0-inf): 1900 ng·h/mL
[16]
  Vd: 1.7 L/kg
[17]
  clearance: 50 mL/min/kg
[18]
  AUC(0-inf): 1100 ng·h/mL
[19]
  CLH: 0.04 mL/h
[20]
  metabolised at 4 h, 100 ng/ml: < 5%
[21]
  metabolised: < 5%
[22]
  metabolised: < 5%
[23]
  inhibition: 73%
[24]
  inhibition: 73%
[25]
  IC50: 37 µM
[26]
  pKa: 10.1
